Test results: ChEMBL document CHEMBL1135742, “Modification of the structure of a metallopeptide: synthesis and biological evaluation of (111)In-labeled DOTA-conjugated rhenium-cyclized alpha-MSH analogues” (J Med Chem, 2002)

Columns and labels:
Type in all cases: functional, organism-based
Mus musculus [1] = organism: Mus musculus; test: Radioactivity uptake in the pancreas was expressed as a percentage of the injected radioactive dose per gram of tissue (% ID/g) in B16/F1 Murine Melanoma-Bearing C57 Mice at 4 h
Procedure, shortened: (§1)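 C57 BL/6 female mice (7–8 weeks) carried B16/F1 tumours from 1×10^6 cells given s.c. in the right flank; tumours were ~500 mg at 9–10 days. Each mouse received […] of HPLC-purified, neutralized 111In-DOTA peptide via the tail vein. Mice were killed at 0.5, 2, 4 or 24 h pi. Tissues were weighed and γ-counted, expressed as % ID/g; ratios were tumor/tissue % ID/g.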

Mus musculus [2] = organism: Mus musculus; test: Radioactivity uptake in the kidneys was expressed as a percentage of the injected radioactive dose per gram of tissue (% ID/g) in B16/F1 Murine Melanoma-Bearing C57 Mice at 4 h; details: Kidney; procedure, shortened: as §1
Mus musculus [3] = organism: Mus musculus; test: Radioactivity uptake in the kidneys was expressed as a percentage of the injected radioactive dose per gram of tissue (% ID/g) in B16/F1 Murine Melanoma-Bearing C57 Mice at 24 h; details: Kidney; procedure, shortened: as §1
Mus musculus [4] = organism: Mus musculus; test: Radioactivity uptake in the spleen was expressed as a percentage of the injected radioactive dose per gram of tissue (% ID/g) in B16/F1 Murine Melanoma-Bearing C57 Mice at 2 h; procedure, shortened: as §1
Mus musculus [5] = organism: Mus musculus; test: Radioactivity uptake in the heart was expressed as a percentage of the injected radioactive dose per gram of tissue (% ID/g) in B16/F1 Murine Melanoma-Bearing C57 Mice at 2 h; procedure, shortened: as §1
Mus musculus [6] = organism: Mus musculus; test: Radioactivity uptake in the lungs was expressed as a percentage of the injected radioactive dose per gram of tissue (% ID/g) in B16/F1 Murine Melanoma-Bearing C57 Mice at 2 h; details: Lung; procedure, shortened: as §1
Mus musculus [7] = organism: Mus musculus; test: Uptake Ratio of Tumor/muscle (each in % ID/g) in B16/F1 Murine Melanoma-Bearing C57 Mice at 4 h; details: Muscle tissue
Procedure, shortened: (§2)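 Female C57 BL/6 mice, 7–8 weeks old, carried subcutaneous right-flank B16/F1 tumors from 1×10^6 cells and were used 9–10 days later at ~500 mg tumor weight. Each received […] of HPLC-purified, pH-neutralized ¹¹¹In-DOTA peptide by tail vein. Tumor and organs were excised at the stated time, weighed and γ-counted. Each tissue was taken as % ID/g, and tumor/normal-tissue ratios were formed from these values.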

Mus musculus [8] = organism: Mus musculus; test: Uptake Ratio of Tumor/blood (each in % ID/g) in B16/F1 Murine Melanoma-Bearing C57 Mice at 2 h; procedure, shortened: as §1
Mus musculus [9] = organism: Mus musculus; test: Uptake Ratio of Tumor/lungs (each in % ID/g) in B16/F1 Murine Melanoma-Bearing C57 Mice at 0.5 h; procedure, shortened: as §2
Mus musculus [10] = organism: Mus musculus; test: Uptake Ratio of Tumor/lungs (each in % ID/g) in B16/F1 Murine Melanoma-Bearing C57 Mice at 2 h; procedure, shortened: as §2
Mus musculus [11] = organism: Mus musculus; test: Uptake Ratio of Tumor/liver (each in % ID/g) in B16/F1 Murine Melanoma-Bearing C57 Mice at 24 h; procedure, shortened: as §1
Mus musculus [12] = organism: Mus musculus; test: Radioactivity uptake in the blood was expressed as a percentage of the injected radioactive dose per gram of tissue (% ID/g) in B16/F1 Murine Melanoma-Bearing C57 Mice at 2 h; procedure, shortened: as §1
Mus musculus [13] = organism: Mus musculus; test: Radioactivity uptake in the heart was expressed as a percentage of the injected radioactive dose per gram of tissue (% ID/g) in B16/F1 Murine Melanoma-Bearing C57 Mice at 4 h; procedure, shortened: as §1
Mus musculus [14] = organism: Mus musculus; test: Radioactivity uptake in the liver was expressed as a percentage of the injected radioactive dose per gram of tissue (% ID/g) in B16/F1 Murine Melanoma-Bearing C57 Mice at 24 h; procedure, shortened: as §1
Mus musculus [15] = organism: Mus musculus; test: Radioactivity uptake in the liver was expressed as a percentage of the injected radioactive dose per gram of tissue (% ID/g) in B16/F1 Murine Melanoma-Bearing C57 Mice at 0.5 h; procedure, shortened: as §1
Mus musculus [16] = organism: Mus musculus; test: Radioactivity uptake in the heart was expressed as a percentage of the injected radioactive dose per gram of tissue (% ID/g) in B16/F1 Murine Melanoma-Bearing C57 Mice at 0.5 h; procedure, shortened: as §1
Mus musculus [17] = organism: Mus musculus; test: Radioactivity uptake in the tumor was expressed as a percentage of the injected radioactive dose per gram of tissue (% ID/g) in B16/F1 Murine Melanoma-Bearing C57 Mice at 0.5 h; procedure, shortened: as §1
Mus musculus [18] = organism: Mus musculus; test: Radioactivity uptake in the tumor was expressed as a percentage of the injected radioactive dose per gram of tissue (% ID/g) in B16/F1 Murine Melanoma-Bearing C57 Mice at 4 h; procedure, shortened: as §1
Mus musculus [19] = organism: Mus musculus; test: Radioactivity uptake in the lungs was expressed as a percentage of the injected radioactive dose per gram of tissue (% ID/g) in B16/F1 Murine Melanoma-Bearing C57 Mice at 4 h; details: Lung; procedure, shortened: as §1
Mus musculus [20] = organism: Mus musculus; test: Radioactivity uptake in the muscle was expressed as a percentage of the injected radioactive dose per gram of tissue (% ID/g) in B16/F1 Murine Melanoma-Bearing C57 Mice at 0.5 h; procedure, shortened: as §1
Mus musculus [21] = organism: Mus musculus; test: Radioactivity uptake in the pancreas was expressed as a percentage of the injected radioactive dose per gram of tissue (% ID/g) in B16/F1 Murine Melanoma-Bearing C57 Mice at 0.5 h; procedure, shortened: as §1
Mus musculus [22] = organism: Mus musculus; test: Uptake Ratio of Tumor/kidneys (each in % ID/g) in B16/F1 Murine Melanoma-Bearing C57 Mice at 24 h; details: Kidney; procedure, shortened: as §1

Substance | ID/g (Mus musculus [1]) [%] | ID/g (Mus musculus [2]) [%] | ID/g (Mus musculus [3]) [%] | ID/g (Mus musculus [4]) [%] | ID/g (Mus musculus [5]) [%] | ID/g (Mus musculus [6]) [%] | Uptake ratio (Mus musculus [7]) | Uptake ratio (Mus musculus [8]) | Uptake ratio (Mus musculus [9]) | Uptake ratio (Mus musculus [10]) | Uptake ratio (Mus musculus [11]) | ID/g (Mus musculus [12]) [%] | ID/g (Mus musculus [13]) [%] | ID/g (Mus musculus [14]) [%] | ID/g (Mus musculus [15]) [%] | ID/g (Mus musculus [16]) [%] | ID/g (Mus musculus [17]) [%] | ID/g (Mus musculus [18]) [%] | ID/g (Mus musculus [19]) [%] | ID/g (Mus musculus [20]) [%] | also measured
Ac-Lys(DOTA)-ReCCEHdFRWCKPV-NH2 | 0.057 | 19 | 13.4 | 0.11 | 0.08 | 0.18 | 3400 | 175 | 4.7 | 48.6 | 12.7 | 0.09 | 0.029 | 0.28 | 0.66 | 0.86 | 7.15 | 6.01 | 0.18 | 0.42 | ID/g (Mus musculus [21]): 0.48%; Uptake ratio (Mus musculus [22]): 0.27
DOTA-ReCCEHdFRWCKPVD-OH | 0.031 | 8.13 | 6.28 | 0.23 | 0.07 | 0.16 | 156 | 224 | 7.8 | 56.6 | 12.9 | 0.05 | 0.054 | 0.19 | 0.43 | 0.44 | 8.96 | 7.32 | 0.097 | 0.25 | ID/g (Mus musculus [21]): 0.27%; Uptake ratio (Mus musculus [22]): 0.4
